Measured values from different studies.
Lines come from different studies, so protocols differ.
MMP9: Matrix metalloproteinase-9 (MMP9, Homo sapiens, UniProt P14780)
MAOB: Amine oxidase [flavin-containing] B (MAOB, Homo sapiens, UniProt P27338)
TNFAIP3: TNFAIP3 (Homo sapiens, UniProt P21580)

SMILES	target	assay	test system	conditions	inhibition
O=C(Nc1cccnn1)N1CCN([C@@H]2CCOc3cc(C(F)(F)F)ccc32)CC1	MMP9	enzyme activity, inhibitor		20 µM	8%
c1ccc(C(NCCNC(c2ccccc2)c2ccccc2)c2ccccc2)cc1	MAOB	enzyme activity, inhibitor		10 µM	5%
CN1CCN(CCCCOc2ccc3occc(=O)c3c2)CC1	MAOB	enzyme activity, inhibitor, fluorescence		10 µM	20%
CN(CCN1CCC(OC(=O)Nc2ccccc2-c2ccccc2)CC1)C(=O)c1ccc(CN2CCC(C(N)=O)CC2)cc1	MAOB	enzyme activity, inhibitor		1 µM	-2%
CN(C)C(=O)COC(=O)Cc1ccc(OC(=O)c2ccc(NC(=N)N)cc2)cc1	TNFAIP3	enzyme activity, inhibitor		10 µM	4%
Cc1ncc(C)n2nc(/C=C/c3nc(N4CCCC4)cc(N4CCOCC4)n3)nc12	MMP9	enzyme activity, inhibitor		10 µM	12%
CN1CCN(CCOc2ccc3occc(=O)c3c2)CC1	MAOB	enzyme activity, inhibitor, fluorescence		10 µM	12%
CC(C)C[C@H](NC(=O)[C@H]1O[C@@H]1C(=O)O)C(=O)NCCCCN=C(N)N	Cathepsin L2 (CTSV, Homo sapiens, UniProt O60911)	enzyme activity, inhibitor		0.5 µM	94%
COCc1c(-c2cc3cc(C)cc(OC)c3s2)c2c(N)ncnn2c1CN1CCNC(=O)C1	Endothelin receptor type B (EDNRB, Homo sapiens, UniProt P24530)	ligand displacement, radioligand		10 µM	-1%
N=C(N)c1ccc2cc(OC(=O)c3ccc(N=C(N)N)cc3)ccc2c1	TNFAIP3	enzyme activity, inhibitor		10 µM	13%
Cc1ccc(OP(=O)(Oc2ccc(C)cc2)Oc2ccc(C)cc2)cc1	Cholinesterase (Bche, Mus musculus, UniProt Q03311)	enzyme activity, inhibitor	mouse	oral, 240 mg/kg	20%
COc1ccc(S(=O)(=O)N(CC(=O)NO)CC(C)C)cc1	Matrix metalloproteinase-9 (MMP9, Homo sapiens, UniProt P14780, Q279R)	enzyme activity, inhibitor		0.1 µM	96%
COc1cc(Nc2ncc(F)c(Nc3ccc4c(n3)NC(=O)C(C)(C)O4)n2)cc(OC)c1OC	NUAK family SNF1-like kinase 2 (NUAK2, Homo sapiens, UniProt Q9H093)	binding, competition with immobilised ligand		10 µM	97%
